Assay results from ChEMBL document CHEMBL3792331, “Identification and synthesis of potent and selective pyridyl-isoxazole based agonists of sphingosine-1-phosphate 1 (S1P1)” (Bioorg Med Chem Lett, 2016).
pEC50: −log10 of the molar value.

Legend:
[1] = Selectivity index, ratio of EC50 for agonist activity at human S1P3 receptor expressed in EDG3-Ga15-bla HEK293T cell membranes to EC50 for agonist activity at human S1P1 receptor expressed in CHO cell membranes; format: cell-based
Summary of the method: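 S1P3/S1P1 ratio of GTPγ[35S] EC50s. Membranes from EDG3-Ga15-bla HEK293T (S1P3) or S1P1/CHO cells, […], 0.2 nM final [35S]GTP. HEPES pH 7.5 buffer with MgCl2, NaCl, EGTA, DTT, GDP, BSA and saponin. 45 min at room temperature, filtration read-out. Each EC50 taken at 50% of the compound's own Ymax.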

[2] = system: Plasma; test: Ratio of plasma concentration Lewis rat at 1 mg/kg, po after 4 hrs to plasma concentration Lewis rat at 1 mg/kg, po after 24 hrs; format: ADME, organism-based; details: in vivo
Summary of the method: (§1)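 Lewis rats given 1.0 mg/kg orally as solution or suspension in vehicle. Plasma drug concentration measured in blood drawn at 4 h and 24 h; 4 h/24 h ratio taken from these values.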

[3] = system: Rattus norvegicus; test: Reduction in circulating lymphocytes in Lewis rat at 1 mg/kg, po after 4 hrs; format: functional
Summary of the method: (§2)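 Healthy Lewis rats dosed orally with test article as solution or suspension in vehicle, or vehicle alone. Blood drawn at 4 h and 24 h. Circulating lymphocyte percentage measured by hematology analyzer, expressed as reduction versus the vehicle group. Group average, n = 3–4.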

[4] = system: Rattus norvegicus; test: Reduction in circulating lymphocytes in Lewis rat at 1 mg/kg, po after 24 hrs; format: functional; summary of the method: as §2
[5] = Plasma concentration Lewis rat at 1 mg/kg, po after 24 hrs; format: ADME, organism-based; summary of the method: as §1
[6] = Plasma concentration Lewis rat at 1 mg/kg, po after 4 hrs; format: ADME, organism-based; summary of the method: as §1
[7] = biological target: Sphingosine 1-phosphate receptor 1 (Homo sapiens, UniProt P21453); test: Agonist activity at human S1P1 receptor expressed in CHO cell membranes assessed as stimulation of [35S]GTPgamma binding incubated for 45 mins by liquid scintillation counting method
Sequence of Sphingosine 1-phosphate receptor 1 (P21453 whole entry): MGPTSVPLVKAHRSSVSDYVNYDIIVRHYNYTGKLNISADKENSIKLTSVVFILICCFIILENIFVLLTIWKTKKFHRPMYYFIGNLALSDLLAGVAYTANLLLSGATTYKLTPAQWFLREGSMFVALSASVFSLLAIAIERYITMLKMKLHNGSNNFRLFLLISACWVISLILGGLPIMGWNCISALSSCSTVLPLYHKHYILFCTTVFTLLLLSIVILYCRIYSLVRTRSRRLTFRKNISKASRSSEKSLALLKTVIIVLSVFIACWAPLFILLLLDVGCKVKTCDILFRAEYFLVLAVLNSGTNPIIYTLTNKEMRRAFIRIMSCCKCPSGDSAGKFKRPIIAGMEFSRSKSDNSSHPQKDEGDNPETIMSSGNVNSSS
Summary of the method: (§3)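 Membranes from S1P1/CHO cells (S1P1) or EDG3-Ga15-bla HEK293T cells (S1P3), final protein […], with 3-fold compound dilutions. Buffer: 20 mM HEPES pH 7.5, 10 mM MgCl2, 150 mM NaCl, 1 mM EGTA, 1 mM DTT, GDP, 0.1% fatty acid free BSA, saponin. [35S]GTP 0.2 nM final. Room temperature, 45 min. Filtered, washed with water, dried 60 °C. EC50 taken at 50% of each compound's Ymax.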

[8] = biological target: Sphingosine 1-phosphate receptor 3 (Homo sapiens, UniProt Q99500); test: Agonist activity at human S1P3 receptor expressed in EDG3-Ga15-bla HEK293T cell membranes assessed as stimulation of [35S]GTPgamma binding incubated for 45 mins by liquid scintillation counting method; set-up: species or system HEK-293T; summary of the method: as §3
Sequence of Sphingosine 1-phosphate receptor 3 (Q99500 whole entry): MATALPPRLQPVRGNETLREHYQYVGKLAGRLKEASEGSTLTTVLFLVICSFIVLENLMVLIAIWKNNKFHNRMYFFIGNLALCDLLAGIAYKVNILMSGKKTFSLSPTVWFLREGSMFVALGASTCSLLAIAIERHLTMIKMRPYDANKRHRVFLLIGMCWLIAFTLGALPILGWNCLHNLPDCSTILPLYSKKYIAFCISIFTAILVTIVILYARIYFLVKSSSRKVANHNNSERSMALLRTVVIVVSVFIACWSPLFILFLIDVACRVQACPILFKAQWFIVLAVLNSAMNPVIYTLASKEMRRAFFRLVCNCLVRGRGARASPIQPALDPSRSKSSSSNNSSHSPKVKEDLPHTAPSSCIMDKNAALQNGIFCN

Ratio [2]	concentration at 24 h [5] [nM]	concentration at 4 h [6] [nM]	pEC50 [7]	pEC50 [8]	SMILES	Ratio EC50 [1]	inhibition in vivo at 1 mg/kg [3] [%]	inhibition in vivo at 1 mg/kg [4] [%]
30	9.9	292			CCCc1c(-c2nc(-c3ccc(CN4CC(C(=O)O)C4)cc3)no2)noc1-c1ccccn1	2500	81	53
12	26	318	9.68	6.20	CCCc1c(-c2ccccn2)noc1-c1nc(-c2ccc(CN3CC(C(=O)O)C3)cc2)no1	3000	82	85
